The record followed here is ChEMBL document CHEMBL1139543, “Antineoplastic agents. 445. Synthesis and evaluation of structural modifications of (Z)- and (E)-combretastatin A-41” (J Med Chem, 2005).

Converted amounts (≈) assume the structure as drawn.

As a reminder, the GI50 is the concentration that inhibits growth by half. A lower GI50 goes with greater sensitivity of the cells. By IC50 is commonly meant the midpoint of a concentration-inhibition curve. Higher therefore signals weaker potency in that assay.

For one experiment, the system named is FaDu. Nature of the experiment: Growth inhibition against human pharynx FADU cell line. The experiment is classed as functional.
Conditions: not given
On to `COc1ccc(/C=C\c2cc(OC)c(OC)c(OC)c2)cc1OCCn1cccc1.Cl`, for which the GI50 turned out to be 0.003 µg/mL.

The molecule `COc1ccc(/C=C\c2cc(OC)c(OC)c(OC)c2)cc1OCCn1ccnc1.Cl` showed a GI50 of 0.67 µg/mL.

`COc1ccc(/C=C\c2cc(OC)c(OC)c(OC)c2)cc1OC(=O)N(CCCl)CCCl` returned a 50% growth inhibitory concentration (GI50) of 0.15 µg/mL (≈ 0.31 µM).

For the molecule `COc1ccc(/C=C\c2cc(OC)c(OC)c(OC)c2)cc1O` [COMBRETASTATIN A4], the GI50 stood at 0.00065 µg/mL (≈ 0.00205 µM).

For `COc1ccc(/C=C\c2cc(OC)c(OC)c(OC)c2)cc1OCCN1CCCCC1.Cl`, halving of growth (GI50) required 4.2 µg/mL.

`COc1ccc(/C=C/c2cc(OC)c(OC)c(OC)c2)cc1OCCCO` registered a GI50 of 2.3 µg/mL (≈ 6.14 µM).

The next experiment has as its system NCI-H460. Nature of the experiment: Growth inhibition against human lung-NSC NCI-H460 cell line.
Conditions: not given
The experiment is classed as functional.
Consider `COc1ccc(/C=C\c2cc(OC)c(OC)c(OC)c2)cc1OCCn1cccc1.Cl`, for which the concentration for 50% growth inhibition (GI50) amounted to 0.0033 µg/mL.

With `COc1ccc(/C=C\c2cc(OC)c(OC)c(OC)c2)cc1OCCn1ccnc1.Cl`, the GI50 was found to be 0.56 µg/mL.

Molecule `COc1ccc(/C=C\c2cc(OC)c(OC)c(OC)c2)cc1OC(=O)N(CCCl)CCCl` registered a concentration for 50% growth inhibition (GI50) of 0.37 µg/mL (≈ 0.764 µM).

Consider `COc1ccc(/C=C\c2cc(OC)c(OC)c(OC)c2)cc1O` [COMBRETASTATIN A4], for which growth was halved (GI50) at 0.00056 µg/mL (≈ 0.00177 µM).

In turn, `COc1ccc(/C=C\c2cc(OC)c(OC)c(OC)c2)cc1OCCN1CCCCC1.Cl` showed a concentration for 50% growth inhibition (GI50) of 3.3 µg/mL.

In turn, `COc1ccc(/C=C/c2cc(OC)c(OC)c(OC)c2)cc1OCCCO` gave a GI50 of more than 10 µg/mL.

The next experiment deals with DU-145. As to the kind of experiment: Growth inhibition against human prostate cell line (DU-145). The experiment is classed as functional.
Conditions: not given
`COc1ccc(/C=C\c2cc(OC)c(OC)c(OC)c2)cc1OCCn1cccc1.Cl` came in with a concentration for 50% growth inhibition (GI50) of 0.56 µg/mL.

Consider `COc1ccc(/C=C\c2cc(OC)c(OC)c(OC)c2)cc1OCCn1ccnc1.Cl`, for which the concentration for 50% growth inhibition (GI50) turned out to be 1.5 µg/mL.

Consider `COc1ccc(/C=C\c2cc(OC)c(OC)c(OC)c2)cc1OC(=O)N(CCCl)CCCl`, for which the GI50 turned out to be 0.31 µg/mL (≈ 0.64 µM).

As for `COc1ccc(/C=C\c2cc(OC)c(OC)c(OC)c2)cc1O` [COMBRETASTATIN A4], it took 0.00076 µg/mL (≈ 0.0024 µM) to inhibit growth by half (GI50).

Take `COc1ccc(/C=C\c2cc(OC)c(OC)c(OC)c2)cc1OCCN1CCCCC1.Cl`: the concentration for 50% growth inhibition (GI50) came out at 3.4 µg/mL.

Molecule `COc1ccc(/C=C/c2cc(OC)c(OC)c(OC)c2)cc1OCCCO` returned a 50% growth inhibitory concentration (GI50) of 4.5 µg/mL (≈ 12 µM).

Another experiment deals with SW-1736. As to the kind of experiment: Growth inhibition against human thyroid cell line( SW 1736). The class given is functional.
Conditions: not given
`COc1ccc(/C=C\c2cc(OC)c(OC)c(OC)c2)cc1OCCn1cccc1.Cl` displayed a GI50 of 4.9 µg/mL.

`COc1ccc(/C=C\c2cc(OC)c(OC)c(OC)c2)cc1OCCn1ccnc1.Cl`: halving of growth (GI50) required 1.5 µg/mL.

In the case of `COc1ccc(/C=C\c2cc(OC)c(OC)c(OC)c2)cc1OC(=O)N(CCCl)CCCl`, the GI50 was 0.72 µg/mL (≈ 1.49 µM).

With `COc1ccc(/C=C\c2cc(OC)c(OC)c(OC)c2)cc1O` [COMBRETASTATIN A4], the GI50 is 0.00026 µg/mL (≈ 0.000822 µM).

Take `COc1ccc(/C=C\c2cc(OC)c(OC)c(OC)c2)cc1OCCN1CCCCC1.Cl`: the GI50 was 5.1 µg/mL.

On to `COc1ccc(/C=C/c2cc(OC)c(OC)c(OC)c2)cc1OCCCO`, for which the GI50 turned out to be 11.6 µg/mL (≈ 31 µM).

The next experiment has as its system Micrococcus luteus. Nature of the experiment: Minimum inhibitory concentration against Micrococcus luteus was determined in the disk diffusion assay; value ranges from 12.5-25 ug/disk. The class given is functional.
Conditions: not given
As for `COc1ccc(/C=C\c2cc(OC)c(OC)c(OC)c2)cc1OCCn1ccnc1.Cl`, the MIC amounted to 25 ug/disk.

For another experiment, the system named is Neisseria gonorrhoeae. Nature of the experiment: Minimum inhibitory concentration against Neisseria gonorrhoeae was determined in the disk diffusion assay; value ranges from 50-100 ug/disk. The class given is functional.
Conditions: not given
For orientation: In agar diffusion tests the substance spreads into inoculated agar from a disc or well.
In turn, `COc1ccc(/C=C\c2cc(OC)c(OC)c(OC)c2)cc1OCCn1ccnc1.Cl` returned an MIC of 100 ug/disk.

In a further experiment the test system is P388. Nature of the experiment: Effective dose against murine P388 leukemia cell line. The experiment is classed as functional. Particulars: Mus musculus, read-out: ED50 (the source's name).
As to `COc1ccc(/C=C\c2cc(OC)c(OC)c(OC)c2)cc1OCCn1cccc1.Cl`, the EC50 is 0.0232 µg/mL.

On to `COc1ccc(/C=C\c2cc(OC)c(OC)c(OC)c2)cc1OCCn1ccnc1.Cl`, for which the EC50 was found to be 19 µg/mL.

On to `COc1ccc(/C=C\c2cc(OC)c(OC)c(OC)c2)cc1OC(=O)N(CCCl)CCCl`, for which the EC50 amounted to 0.074 µg/mL (≈ 0.153 µM).

As for `COc1ccc(/C=C\c2cc(OC)c(OC)c(OC)c2)cc1O` [COMBRETASTATIN A4], the EC50 was found to be 0.0026 µg/mL (≈ 0.00822 µM).

As for `COc1ccc(/C=C\c2cc(OC)c(OC)c(OC)c2)cc1OCCN1CCCCC1.Cl`, the EC50 was 0.348 µg/mL.

With `COc1ccc(/C=C/c2cc(OC)c(OC)c(OC)c2)cc1OCCCO`, the EC50 was found to be 6.8 µg/mL (≈ 18.2 µM).

The target of a further experiment is Tubulin beta-1 chain (Homo sapiens, UniProt Q9H4B7). Nature of the experiment: Inhibition of tubulin polymerization upon incubation for 20 min at 30 degree C.
Chain of Tubulin beta-1 chain (Q9H4B7 whole entry): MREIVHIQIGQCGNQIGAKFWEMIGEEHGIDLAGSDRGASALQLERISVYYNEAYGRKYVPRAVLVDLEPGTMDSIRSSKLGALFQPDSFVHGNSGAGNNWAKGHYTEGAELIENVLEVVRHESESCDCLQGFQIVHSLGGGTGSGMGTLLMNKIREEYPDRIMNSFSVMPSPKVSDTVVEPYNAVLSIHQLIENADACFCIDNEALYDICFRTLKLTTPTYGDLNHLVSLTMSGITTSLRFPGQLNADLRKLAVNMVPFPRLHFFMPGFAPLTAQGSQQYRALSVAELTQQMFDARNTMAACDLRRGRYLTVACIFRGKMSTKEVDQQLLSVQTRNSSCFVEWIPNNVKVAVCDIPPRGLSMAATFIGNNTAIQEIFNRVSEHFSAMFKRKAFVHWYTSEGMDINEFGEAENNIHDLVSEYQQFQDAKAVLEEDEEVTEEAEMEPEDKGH
Conditions: not given
Summed up:
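Purified tubulin at 10 µM (1.0 mg/mL) in 0.8 M monosodium glutamate, pH 6.6, with 4% (v/v) DMSO and varying compound concentrations. Preincubated 15 min at 37 °C, chilled on ice, then GTP (0.4 mM) added. Warmed from 0 °C to 30 °C, and assembly followed 20 min by turbidity at 350 nm. IC50 interpolated; at least two determinations; SD reported.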
For `COc1ccc(/C=C\c2cc(OC)c(OC)c(OC)c2)cc1OCCn1cccc1.Cl`, the midpoint of inhibition, the IC50, lay at 20 µM.

For the molecule `COc1ccc(/C=C\c2cc(OC)c(OC)c(OC)c2)cc1OCCn1ccnc1.Cl`, the IC50 is 7.6 µM.

`COc1ccc(/C=C\c2cc(OC)c(OC)c(OC)c2)cc1OC(=O)N(CCCl)CCCl`: the half-maximal inhibitory concentration (IC50) was more than 40 µM.

For `COc1ccc(/C=C\c2cc(OC)c(OC)c(OC)c2)cc1OCCN1CCCCC1.Cl`, the IC50 was more than 40 µM.

A further experiment relates to SK-N-SH. As to the kind of experiment: Growth inhibition against human neuroblastoma cell line (SK-N-SH). The class given is functional.
Conditions: not given
On to `COc1ccc(/C=C\c2cc(OC)c(OC)c(OC)c2)cc1OCCn1cccc1.Cl`, for which the GI50 was 0.0064 µg/mL.

`COc1ccc(/C=C\c2cc(OC)c(OC)c(OC)c2)cc1OCCn1ccnc1.Cl` displayed a GI50 of 0.31 µg/mL.

In the case of `COc1ccc(/C=C\c2cc(OC)c(OC)c(OC)c2)cc1OC(=O)N(CCCl)CCCl`, the 50% growth inhibitory concentration (GI50) was determined as 0.14 µg/mL (≈ 0.289 µM).

In the case of `COc1ccc(/C=C\c2cc(OC)c(OC)c(OC)c2)cc1O` [COMBRETASTATIN A4], the concentration for 50% growth inhibition (GI50) was 0.00026 µg/mL (≈ 0.000822 µM).

Molecule `COc1ccc(/C=C\c2cc(OC)c(OC)c(OC)c2)cc1OCCN1CCCCC1.Cl` had a GI50 of 1.6 µg/mL.

`COc1ccc(/C=C/c2cc(OC)c(OC)c(OC)c2)cc1OCCCO`: the GI50 is 8.1 µg/mL (≈ 21.6 µM).

A further experiment relates to BXPC-3. Nature of the experiment: Growth inhibition against human pancreas carcinoma cell line (BxPC-3).
Conditions: not given
The experiment is classed as functional.
Molecule `COc1ccc(/C=C\c2cc(OC)c(OC)c(OC)c2)cc1OCCn1cccc1.Cl` had a GI50 of 2.3 µg/mL.

On to `COc1ccc(/C=C\c2cc(OC)c(OC)c(OC)c2)cc1OCCn1ccnc1.Cl`, for which the GI50 stood at 0.82 µg/mL.

For the molecule `COc1ccc(/C=C\c2cc(OC)c(OC)c(OC)c2)cc1OC(=O)N(CCCl)CCCl`, the 50% growth inhibitory concentration (GI50) was 2.8 µg/mL (≈ 5.78 µM).

The molecule `COc1ccc(/C=C\c2cc(OC)c(OC)c(OC)c2)cc1O` [COMBRETASTATIN A4] showed a GI50 of more than 0.1 µg/mL.

The molecule `COc1ccc(/C=C\c2cc(OC)c(OC)c(OC)c2)cc1OCCN1CCCCC1.Cl` showed a concentration for 50% growth inhibition (GI50) of more than 10 µg/mL.

In turn, `COc1ccc(/C=C/c2cc(OC)c(OC)c(OC)c2)cc1OCCCO` had a 50% growth inhibitory concentration (GI50) of more than 10 µg/mL.
